{"source": "the RNAGym collection of RNA variant scans (doi:10.1126/science.aae0568)", "parents": {"B1": {"name": "tRNA (parent)", "chain": "GUUCCGUUGGCGUAAUGGUAACGCGUCUCCCUCCUAAGGAGAAGACUGCGGGUUCGAGUCCCGUACGGAACG"}}, "note": "Fewer inactive variants are shown than the library holds.", "data": [{"variants_of": "B1", "assay": "yeast fitness relative to wild type (ratio to wild type); higher = fitter; tRNA-Arg(CCU), competitive growth, 37 C, YPD", "in_short": "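For this measurement, the tRNA-Arg(CCU) gene was varied by chemical synthesis at a 3% per-site mutation rate across 69 sites, and each variant was placed at the native genomic locus in Saccharomyces cerevisiae. The pooled strains went through a 24-hour competition in YPD at 37°C in six parallel replicates, with amplicons from start and end populations read by 100-nucleotide paired-end sequencing. Darwinian fitness relative to wild type followed from the change in each genotype's frequency. Genotypes needed ≥ 100 starting reads, and estimates < 0.5 were set to 0.5.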", "values": [{"variant": "U7C U54C C55G", "yeast fitness": 0.655}, {"variant": "U7C U54G", "yeast fitness": 0.535}, {"variant": "U7C U59A", "yeast fitness": 0.765}, {"variant": "U7C U59G C60A G68U", "yeast fitness": "≤ 0.5"}, {"variant": "U7C U64A G68U", "yeast fitness": "≤ 0.5"}, {"variant": "U7C U64G", "yeast fitness": 0.809}, {"variant": "U7C U64G A69C", "yeast fitness": 0.603}, {"variant": "U7G", "yeast fitness": 0.983}, {"variant": "U7G A14C", "yeast fitness": 0.532}, {"variant": "U7G A14G", "yeast fitness": 0.911}, {"variant": "U7G A14G A20G U35G A43G U59A", "yeast fitness": "≤ 0.5"}, {"variant": "U7G A14G C22U G23A G38A C55A", "yeast fitness": "≤ 0.5"}, {"variant": "U7G A14G C22U G38A", "yeast fitness": 0.534}, {"variant": "U7G A14G U35G A43G C55U U59A", "yeast fitness": "≤ 0.5"}, {"variant": "U7G A14G U59A", "yeast fitness": 0.542}, {"variant": "U7G A14G U64A", "yeast fitness": 0.527}, {"variant": "U7G A14U U19A C22U", "yeast fitness": "≤ 0.5"}, {"variant": "U7G A14U U19A C22U C60G", "yeast fitness": "≤ 0.5"}, {"variant": "U7G A14U U53A", "yeast fitness": 0.554}, {"variant": "U7G A15C", "yeast fitness": 0.653}, {"variant": "U7G A15C A21C U28A G51A C60U C62U", "yeast fitness": 0.653}, {"variant": "U7G A15C A45C", "yeast fitness": 0.565}, {"variant": "U7G A15C C24U U32C A43G G51A U54C G67C", "yeast fitness": "≤ 0.5"}, {"variant": "U7G A15C G38C", "yeast fitness": "≤ 0.5"}, {"variant": "U7G A15C G44A", "yeast fitness": "≤ 0.5"}, {"variant": "U7G A15C U16A C33G A37C C49A C61U A70U", "yeast fitness": "≤ 0.5"}, {"variant": "U7G A15C U16A C33G A69C", "yeast fitness": "≤ 0.5"}, {"variant": "U7G A15G A21C", "yeast fitness": "≤ 0.5"}, {"variant": "U7G A15G C27A", "yeast fitness": 0.567}, {"variant": "U7G A15G C27U G68A", "yeast fitness": "≤ 0.5"}, {"variant": "U7G A15G C33G A69U", "yeast fitness": "≤ 0.5"}, {"variant": "U7G A15G C61U G67A", "yeast fitness": "≤ 0.5"}, {"variant": "U7G A15G U19C A21G G41A C55A", "yeast fitness": 0.575}, {"variant": "U7G A15G U19C A21G G41A C55A G63C", "yeast fitness": "≤ 0.5"}, {"variant": "U7G A15U", "yeast fitness": 0.592}, {"variant": "U7G A20C", "yeast fitness": 0.651}, {"variant": "U7G A20C A42C", "yeast fitness": "≤ 0.5"}, {"variant": "U7G A20C A70G", "yeast fitness": "≤ 0.5"}, {"variant": "U7G A20G", "yeast fitness": 0.872}, {"variant": "U7G A20G A21G G38C G50C", "yeast fitness": "≤ 0.5"}, {"variant": "U7G A20G A70G", "yeast fitness": 0.615}, {"variant": "U7G A20G U47A C61A", "yeast fitness": 0.597}, {"variant": "U7G A21C", "yeast fitness": 0.588}, {"variant": "U7G A21C A42U C66U", "yeast fitness": "≤ 0.5"}, {"variant": "U7G A21C G39C C49A G51A", "yeast fitness": "≤ 0.5"}, {"variant": "U7G A21C G44C C66U", "yeast fitness": "≤ 0.5"}, {"variant": "U7G A21C G44C G58C", "yeast fitness": "≤ 0.5"}, {"variant": "U7G A21C G48C C55U G56A", "yeast fitness": "≤ 0.5"}, {"variant": "U7G A21C G50A U64C", "yeast fitness": "≤ 0.5"}, {"variant": "U7G A21C G51A", "yeast fitness": "≤ 0.5"}, {"variant": "U7G A21C G56A", "yeast fitness": "≤ 0.5"}, {"variant": "U7G A21C G58C", "yeast fitness": "≤ 0.5"}, {"variant": "U7G A21C U26C G44C", "yeast fitness": "≤ 0.5"}, {"variant": "U7G A21G", "yeast fitness": 0.816}, {"variant": "U7G A21G U53C A57C A69U", "yeast fitness": "≤ 0.5"}, {"variant": "U7G A21U", "yeast fitness": 0.717}, {"variant": "U7G A36C G41A U53C", "yeast fitness": "≤ 0.5"}, {"variant": "U7G A36C G67A", "yeast fitness": "≤ 0.5"}, {"variant": "U7G A36G A45U", "yeast fitness": "≤ 0.5"}, {"variant": "U7G A36U A70U", "yeast fitness": 0.544}, {"variant": "U7G A36U C60U", "yeast fitness": "≤ 0.5"}, {"variant": "U7G A36U G63A", "yeast fitness": 0.532}, {"variant": "U7G A37G C49A", "yeast fitness": "≤ 0.5"}, {"variant": "U7G A37U A65G", "yeast fitness": 0.699}, {"variant": "U7G A37U C46G", "yeast fitness": "≤ 0.5"}, {"variant": "U7G A40C", "yeast fitness": 0.807}, {"variant": "U7G A40C U47A", "yeast fitness": "≤ 0.5"}, {"variant": "U7G A40U A43U G44A A45U U53A", "yeast fitness": 0.61}, {"variant": "U7G A40U A69C", "yeast fitness": 0.731}, {"variant": "U7G A40U G63A", "yeast fitness": 0.66}, {"variant": "U7G A42C C62U", "yeast fitness": 0.651}, {"variant": "U7G A42C G44C G67C", "yeast fitness": "≤ 0.5"}, {"variant": "U7G A42U", "yeast fitness": 0.683}, {"variant": "U7G A42U U53A", "yeast fitness": "≤ 0.5"}, {"variant": "U7G A43C", "yeast fitness": 0.969}, {"variant": "U7G A43C G58C", "yeast fitness": 0.648}, {"variant": "U7G A43C U64A", "yeast fitness": 0.682}, {"variant": "U7G A43G C46G A69U", "yeast fitness": "≤ 0.5"}, {"variant": "U7G A43G C60U C62U A70C", "yeast fitness": "≤ 0.5"}, {"variant": "U7G A43U A65C", "yeast fitness": 1}, {"variant": "U7G A43U C46A", "yeast fitness": 0.603}, {"variant": "U7G A43U C61G", "yeast fitness": "≤ 0.5"}, {"variant": "U7G A43U U64C", "yeast fitness": 0.546}]}]}
